Jurkat NFkB inh: lowers PMA/ionomycin-induced NF-kB signal in Jurkat cells. PMA/ionomycin-induced NF-kB luciferase reporter, luminescence. inhibition, % at 4 µM. 0.53% of 330,000 active. AID 435003; in the data active = inhibition above about 50%
697 NFkB inh: lowers PMA/ionomycin-induced NF-kB signal in 697 B cells | 0.33% of 330,000 active | 697 B-cell NF-kB luciferase reporter, 16 h | inhibition, % at 4 µM; in the data active = inhibition above about 35%
T cruzi repl: T. cruzi replication inhibition; T. cruzi beta-gal in NIH3T3, luminescence, 90 h; inhibition, % (no concentration beside the values); 1.4% of 300,000 active;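 active = mean inhibition across valid replicates above about 55%, limit read from the data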;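 also: signal also drops with host cell toxicity which is not excluded here; 0% = plate median of DMSO wells and 100% = zero luminescence signal; higher percent means less beta-gal luminescence so fewer parasites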
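Test system: β-gal T. cruzi (Tulahuen C4) inside NIH/3T3 cells / Quantity: 5,000 cells/well / Measured by: luminescence from GalScreen with 0.05% NP40, read after 60 min / Medium: DMEM plus 2% FBS / Measure: parasite load inhibition, % / Reagent: Tulahuen C4 trypomastigotes, 5000/well / Schedule: co-culture of at least 90 h after 3 h attachment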
HSF1 activator: increases HSF-1 driven luciferase reporter signal. AID 504408. 1.7% of 300,000 active. NIH3T3-HGL HSF-1 luciferase reporter, MG132, 8 h; 100% = twice DMSO control signal. activation, % at 9 µM;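 active = mean replicate activation of at least 50% with a set share of replicates each reaching 50%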;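 also: 0% = median of the neutral control wells and 100% = twice that signal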
GPR7 antag: antagonists of human GPR7 (neuropeptides B/W receptor 1); P48145; GPR7-expressing cells, fluorescence antagonist assay; inhibition, % at 4.4 µM; 1.1% of 290,000 active; in the data active = inhibition above about 16%, passing the limit was not always enough;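 also: cells stimulated with the agonist NPW; 0% = agonist with vehicle and 100% = vehicle without agonist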
Target sequence (P48145 whole entry, looked up): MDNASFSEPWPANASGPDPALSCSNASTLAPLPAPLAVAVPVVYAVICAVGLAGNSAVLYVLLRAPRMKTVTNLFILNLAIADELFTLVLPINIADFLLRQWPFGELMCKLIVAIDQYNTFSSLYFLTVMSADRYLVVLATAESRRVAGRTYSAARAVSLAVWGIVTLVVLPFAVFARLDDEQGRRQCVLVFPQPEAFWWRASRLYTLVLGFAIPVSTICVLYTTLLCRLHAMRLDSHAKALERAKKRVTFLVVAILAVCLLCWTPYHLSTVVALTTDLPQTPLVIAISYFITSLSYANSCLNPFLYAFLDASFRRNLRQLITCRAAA
HSF1 inhib: HSF1 inhibition; 0.77% of 300,000 active; activity change, negative = inhibition, % at 7.5 µM (by protocol); NIH3T3-HGL HSE-luciferase, MG132-induced, luminescence 8 h; active compounds read low;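 active = more than half of replicate wells show activity change below -50%, luminescence cut by over half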;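 also: luciferase reports HSF-1 transcriptional activity via heat shock element; 0% = median of DMSO wells and -100% = zero luminescence signal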
GPR7 antag cf: confirmation of human GPR7 antagonists; shares compounds with GPR7 antag; GPR7-expressing cells, calcium fluorescence antagonist mode; inhibition, % at 4.4 µM; 52% of 2,400 active; AID 1952; in the data active = inhibition above about 24%;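 also: stimulated with the GPR7 agonist NPW; 0% = agonist plus vehicle and 100% = vehicle alone without agonist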
MCHR1 antag: antagonizes human MCHR1, a GPR7 antagonist counter-screen. inhibition, % at 4.4 µM. MCHR1-expressing cells, fluorescence antagonist assay. shares compounds with GPR7 antag. 62% of 2,400 active; in the data active = inhibition above about 22%;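 also: 0% = vehicle with agonist and 100% = vehicle without agonist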
Active calls of the source: *; · = no result given. This is a sample that favours compounds with a hit; in the whole collection about 4.8% have one here.

SMILES | Jurkat NFkB inh | 697 NFkB inh | T cruzi repl | HSF1 activator | GPR7 antag | HSF1 inhib | GPR7 antag cf | MCHR1 antag
O=C(c1cc(-c2cccnc2)nc2ccccc12)N1CCCc2ccccc21 | 14 | -12 | -8 | -20 | 24* | -2 | 5 | 23*
CC(=O)Nc1ccc(S(=O)(=O)NCc2ccc(C(=O)NCc3ccc(Cl)cc3)cc2)cc1 | -2 | -1 | -10 | -6 | 4 | -1 | · | ·
Nc1n[nH]c(N)c1N=Nc1cccc(C(F)(F)F)c1 | 0 | 22 | 8 | 7 | 41* | 0 | 38* | 36*
COc1ccc(N(C)S(=O)(=O)c2ccc(Cl)c(C(=O)NCCc3ccc(Cl)cc3)c2)cc1 | 22 | -1 | 49 | · | 45* | · | 48* | 50*
OCCCn1c(-c2ccccc2)nc(=S)c2c1CCCC2 | 1 | -7 | -9 | 13 | -15 | -3 | · | ·
O=S(=O)(/N=C(/c1ccccc1)N1CCCCCC1)c1ccccc1 | -51 | 3 | 4 | 4 | 33* | 3 | 1 | -1
O=C(c1cc2nc(-c3ccccc3)cc(-c3ccccc3)n2n1)N1CCCC1 | 4 | 27 | -2 | -7 | -14 | -1 | · | ·
CC(C)NC(=O)CCc1nc2cccnc2n1-c1ccccc1 | -20 | 7 | -4 | -5 | 56* | -5 | -4 | -5
CCOc1ccccc1NC(=O)c1nnn(CC(=O)Nc2cc(C)cc(C)c2)c1N | -4 | -27 | 0 | -6 | -4 | -2 | · | ·
CC(C)(C)C(=O)NC(=S)NNC(=O)c1ccc(Cl)cc1Cl | -3 | -4 | 15 | 4 | 32* | -1 | 40* | 37*
CC(=O)Oc1c(C)cc(Cl)cc1C(=O)Nc1ccc([N+](=O)[O-])cc1Cl | -28 | -127 | 48 | 56* | 25* | 21 | 59* | 62*
O=C(COC(=O)C1CC2C=CC1C2)NCCc1ccccc1 (stereo not given) | 6 | 8 | 2 | 0 | 25* | 5 | 12 | 1
Cc1ccc(C2(c3ccc(C)cc3)CC2C(=O)NC(C)C)cc1 (stereo not given) | -20 | 6 | -9 | 1 | 0 | -4 | · | ·
CCOC(=O)Cc1csc(NC(=O)c2c(C)noc2C)n1 | 12 | -5 | -2 | -13 | 2 | -3 | · | ·
Nc1c(C(=O)O)ccc2c1C(=O)c1ccccc1C2=O | 18 | 12 | 9 | -5 | 23* | 2 | 5 | 3
COc1ccc(OC)c(NC(=O)c2cc(S(=O)(=O)NCc3ccco3)ccc2F)c1 | 5 | 4 | 6 | 11 | -7 | -1 | · | ·
CCc1cccc(N=c2c([N+](=O)[O-])nn(-c3ccc(Cl)cc3)n2O)c1 | 3 | -6 | 51 | 12 | 12 | -4 | · | ·
NS(=O)(=O)c1ccc(CCNC(=O)COC(=O)CC(c2ccccc2)c2ccccc2)cc1 | 12 | 3 | -13 | 3 | 52* | 6 | 2 | 69*
Cc1ccc(NC(=O)NC(=O)COc2ccccc2C(N)=O)c(C)c1 | -10 | -3 | · | · | · | · | · | ·
C=CCOc1ccc(/C=C/C(=O)OCC(=O)NCc2cccs2)cc1 | -3 | 16 | 2 | 6 | · | 0 | · | ·
CCNC(=O)N1CCC(n2nccc2NC(=O)CCOc2ccccc2)CC1 | -8 | -46 | -9 | -19 | -12 | -2 | · | ·
CCN(CC)c1ccc(S(=O)(=O)N2CCOCC2)cc1NC(=O)CN1CCc2ccccc2C1 | -1 | 7 | 42 | 7 | 10 | 7 | · | ·
CCOC(=O)/C(C)=C1\NC(C)(C)Cc2ccccc21 | · | · | 62* | 38 | 24* | 9 | 14 | 8

Assay outcomes (PubChem BioAssay)
